# Data from ChEMBL document CHEMBL3865847, “The synthesis and biological evaluation of alkyl and benzyl naphthyridinium analogs of eupolauridine as potential antimicrobial and cytotoxic agents” (Bioorg Med Chem, 2016).
# How the values were obtained:
# [1] = system: Candida albicans; test: Antimicrobial activity against Candida albicans B311; format: functional
# How it was run: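 Cultured in Sabouraud dextrose broth 24 h, counted by hemocytometer, diluted to 10,000 CFU/mL. Added to serially diluted samples in 96-well plates, top final concentration 50 µg/mL (≤2.5% DMSO), incubated 37 °C. Growth by A630. MIC is the lowest concentration giving 80% inhibition against controls; IC50 from concentration versus % growth plots.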
# [2] = system: Cryptococcus neoformans; test: Antimicrobial activity against Cryptococcus neoformans ATCC 52657; format: functional
# How it was run: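 Grown in mycophil broth 72 h, hemocytometer-counted, diluted to 200,000 CFU/mL. Exposed to diluted samples in 96-well plates, maximum final 50 µg/mL (DMSO up to 2.5%), incubated 30 °C. A630 readout. MIC is the lowest concentration inhibiting 80% of growth versus controls; IC50 read from concentration versus % growth graphs.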
# [3] = system: Aspergillus fumigatus; test: Antimicrobial activity against Aspergillus fumigatus ATCC 26934; format: functional
# How it was run: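 Aspergillus fumigatus spores released by scraping a slant, used on assay day, in mycophil broth. Broth microdilution in 96-well plates, highest final DMSO 2.5%, incubated at 30 °C. Growth read as absorbance at 630 nm versus controls. MIC is the lowest tested concentration giving 80% growth inhibition; IC50 (50% inhibition) comes from concentration versus % growth plots.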
# [4] = system: Pseudomonas aeruginosa; test: Antimicrobial activity against Pseudomonas aeruginosa ATCC 15442; format: functional
# How it was run: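 Pseudomonas grown 24 h in trypticase soy broth, diluted 1:50. Combined with diluted samples in 96-well plates, top final concentration 50 µg/mL (≤2.5% DMSO), 37 °C incubation. Growth read at 630 nm. MIC is the lowest tested concentration inhibiting 80% of growth versus controls; IC50 from concentration versus % growth graphs.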
# [5] = Cytotoxicity against human SKOV3 cells assessed as cell growth inhibition after 48 hrs by neutral red dye based assay; format: functional; settings: SK-OV-3, 48 h
# How it was run: (§1)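 Cells kept in RPMI-1640 with 10% bovine serum and 60 µg/mL amikacin, 37 °C, 5% CO2. Seeded at 25,000 cells/well, left 24 h to adhere. Samples diluted in RPMI added, highest final concentration 10 µg/mL. Growth measured by neutral red uptake after 48 h exposure.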
# [6] = Cytotoxicity against African green monkey Vero cells assessed as cell growth inhibition after 48 hrs by neutral red dye based assay; format: toxicity, Chlorocebus sabaeus; how it was run: as §1
# [7] = Inhibition of Candida albicans DNA topoisomerase 1 using pHOT1 as substrate after 30 mins by agarose gel electrophoresis
# How it was run: (§2)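 Relaxation of supercoiled to relaxed DNA by TopoI measured with a commercial TopoI drug kit following kit protocol. IC50 calculated from dose-response curves of % inhibition versus concentration.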
# [8] = molecular target: T1, DNA topoisomerase 1 (Homo sapiens, UniProt P11387); test: Inhibition of human DNA topoisomerase 1 using pHOT1 as substrate after 30 mins by agarose gel electrophoresis; how it was run: as §2
# T1 sequence (P11387 whole entry): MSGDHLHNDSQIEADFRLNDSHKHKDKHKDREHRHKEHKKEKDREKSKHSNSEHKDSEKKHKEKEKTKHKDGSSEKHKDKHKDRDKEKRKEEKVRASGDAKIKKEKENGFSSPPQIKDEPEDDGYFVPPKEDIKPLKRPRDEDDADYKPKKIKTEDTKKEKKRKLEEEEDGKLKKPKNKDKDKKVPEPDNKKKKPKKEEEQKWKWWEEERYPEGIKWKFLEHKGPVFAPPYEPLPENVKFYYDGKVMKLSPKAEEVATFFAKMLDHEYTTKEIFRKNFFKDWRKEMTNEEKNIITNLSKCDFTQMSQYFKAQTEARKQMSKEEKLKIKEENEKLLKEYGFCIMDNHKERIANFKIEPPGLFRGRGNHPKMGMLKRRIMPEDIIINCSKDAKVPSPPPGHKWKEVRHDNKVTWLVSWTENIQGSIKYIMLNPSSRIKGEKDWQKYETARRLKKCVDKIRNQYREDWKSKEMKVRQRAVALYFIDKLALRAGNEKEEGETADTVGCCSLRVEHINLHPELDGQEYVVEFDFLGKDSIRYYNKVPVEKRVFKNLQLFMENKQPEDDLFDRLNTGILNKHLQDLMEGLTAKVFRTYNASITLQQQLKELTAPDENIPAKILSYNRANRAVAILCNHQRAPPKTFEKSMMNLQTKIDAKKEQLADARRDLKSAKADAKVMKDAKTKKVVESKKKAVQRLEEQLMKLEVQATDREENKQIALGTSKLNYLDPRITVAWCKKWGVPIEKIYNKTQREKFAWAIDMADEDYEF
# [9] = Selectivity index, ratio of IC50 for human DNA topoisomerase 1 to IC50 for Candida albicans DNA topoisomerase 1
# [10] = Cytotoxicity against human SK-MEL cells assessed as cell growth inhibition after 48 hrs by neutral red dye based assay; format: functional; how it was run: as §1
# [11] = Cytotoxicity against human KB cells assessed as cell growth inhibition after 48 hrs by neutral red dye based assay; format: functional; how it was run: as §1
# [12] = Cytotoxicity against human BT549 cells assessed as cell growth inhibition after 48 hrs by neutral red dye based assay; format: functional; settings: BT-549, 48 h; how it was run: as §1
# [13] = system: Staphylococcus aureus; test: Antimicrobial activity against Staphylococcus aureus ATCC 6538; format: functional
# How it was run: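 Staphylococcus aureus grown 24 h in Eugon broth, diluted 1:50 in broth, added to serially diluted samples in 96-well plates (highest final DMSO 2.5%), incubated at 37 °C. Growth measured at 630 nm versus controls. MIC is the lowest concentration inhibiting 80% of growth; IC50 (50% inhibition) comes from concentration versus % growth plots.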
# [14] = system: Staphylococcus aureus; test: Antimicrobial activity against methicillin-resistant Staphylococcus aureus; format: functional
# How it was run: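 MRSA precultured 24 h, diluted 1:50 in broth, added to serially diluted samples in 96-well plates (highest final DMSO 2.5%), incubated at 37 °C. Growth measured as absorbance at 630 nm versus controls. MIC is the lowest concentration giving 80% inhibition; IC50 (50% inhibition) is read from concentration versus % growth plots.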
# [15] = system: Mycobacterium intracellulare; test: Antimicrobial activity against Mycobacterium intracellulare ATCC 23068; format: functional
# How it was run: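 Mycobacterium grown 72 h in Middlebrook medium with OADC supplement, diluted 1:30 in broth. Incubated at 37 °C with diluted samples in 96-well plates, highest final 50 µg/mL, DMSO at most 2.5%. Absorbance at 630 nm. MIC = lowest concentration with 80% growth inhibition relative to controls; IC50 from concentration versus % growth plots.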
# [16] = system: Plasmodium falciparum; test: Antimalarial activity against Plasmodium falciparum D6 infected in RBC after 48 hrs by lactate dehydrogenase assay; format: functional; settings: D6, 48 h
# How it was run: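 Parasites grown in A+ human erythrocytes in RPMI 1640 with 10% A+ human serum, 25 mM HEPES, 27 mM bicarbonate, 60 µg/mL amikacin, 37 °C under 90% N2/5% O2/5% CO2. Infected cells exposed 48 h in microtiter wells, highest concentration 4.8 µg/mL. Growth read by Malstat reagent (parasite LDH) with nitro blue tetrazolium reduction, absorbance 630 nm.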
# [17] = Cytotoxicity against African green monkey Vero cells assessed as cell growth inhibition at 10 ug/ml after 48 hrs by neutral red dye based assay; format: toxicity; settings: chlorocebus sabaeus; how it was run: as §1
SMILES,MIC80 [1],MIC80 [2],MIC80 [3],IC50 [1],IC50 [2],IC50 [4],IC50 [5],IC50 at 48 h [6],IC50 [7],IC50 [8],Ratio IC50 [9],IC50 [10],IC50 [11],IC50 [12],IC50 [13],IC50 [14],MIC80 [15],IC50 [16],Activity [17]
C[C@@H]1[C@H](O)[C@@H](C)/C=C/C=C/C=C/C=C/C=C/C=C/C=C/[C@H](O[C@@H]2O[C@H](C)[C@@H](O)[C@H](N)[C@@H]2O)C[C@@H]2O[C@](O)(C[C@@H](O)C[C@@H](O)[C@H](O)CC[C@@H](O)C[C@@H](O)CC(=O)O[C@H]1C)C[C@H](O)[C@H]2C(=O)O [AMPHOTERICIN B],0.156 µg/mL,0.078 µg/mL,1.25 µg/mL,–,–,–,–,–,–,–,–,–,–,–,–,–,–,–,–
c1ccc2c(c1)-c1nccc3ccnc-2c13 [EUPOLAURIDINE],12.5 µg/mL,25 µg/mL,2 µg/mL,5.25 µg/mL,4.8 µg/mL,5 µg/mL,> 10 µg/mL,> 10 µg/mL,6.5 µg/mL,20.6 µM,1.55,–,–,–,–,–,–,–,–
COc1cccc2c1C(=O)c1c(O)c3c(c(O)c1C2=O)C[C@@](O)(C(=O)CO)C[C@@H]3O[C@H]1C[C@H](N)[C@H](O)[C@H](C)O1 [DOXORUBICIN],–,–,–,–,–,–,1.3 µg/mL,> 10 µg/mL,–,–,–,1.11 µg/mL,1.59 µg/mL,1.35 µg/mL,–,–,–,–,–
CC[n+]1c2c3c(nc(-c4ccccc4)cc3c3ccccc31)-c1ccccc1-2.[Br-],0.098 µg/mL,0.39 µg/mL,–,0.04 µg/mL,0.17 µg/mL,2 µg/mL,4 µg/mL,7.8 µg/mL,< 6 µg/mL,< 13.7 µM,–,1.3 µg/mL,6.5 µg/mL,8 µg/mL,2 µg/mL,2 µg/mL,10 µg/mL,–,–
FC(F)(F)c1ccc(C[n+]2ccc3ccnc4c3c2-c2ccccc2-4)cc1.[Br-],12.5 µg/mL,3.12 µg/mL,–,6.5 µg/mL,0.57 µg/mL,27 µg/mL,0.08 µg/mL,6.4 µg/mL,30 µg/mL,69.9 µM,0.97,0.78 µg/mL,0.54 µg/mL,0.79 µg/mL,30 µg/mL,–,50 µg/mL,0.0085 µg/mL,–
[Br-].c1ccc(C[n+]2ccc3c4c(nc5ccccc53)-c3ccccc3-c42)cc1,–,12.5 µg/mL,–,–,2.13 µg/mL,4 µg/mL,1.2 µg/mL,–,0.55 µg/mL,1.34 µM,0.96,1.8 µg/mL,2.9 µg/mL,6 µg/mL,5 µg/mL,35 µg/mL,10 µg/mL,0.0415 µg/mL,Non-Toxic
NC(=O)C[n+]1ccc2ccnc3c2c1-c1ccccc1-3.[Br-],–,50 µg/mL,–,–,30 µg/mL,–,> 10 µg/mL,> 10 µg/mL,–,–,–,6.5 µg/mL,–,–,–,–,–,0.09 µg/mL,–
C[n+]1c2c3c(nc(-c4ccccc4)cc3c3ccccc31)-c1ccccc1-2.[I-],0.39 µg/mL,0.78 µg/mL,–,0.2 µg/mL,0.23 µg/mL,4 µg/mL,4.5 µg/mL,–,0.375 µg/mL,1.01 µM,0.79,3.5 µg/mL,> 10 µg/mL,7.5 µg/mL,4.5 µg/mL,5 µg/mL,50 µg/mL,–,Non-Toxic
[Br-].c1ccc2c(c1)-c1nccc3cc[n+](Cc4ccc5ccccc5c4)c-2c13,0.78 µg/mL,0.39 µg/mL,–,0.67 µg/mL,0.3 µg/mL,30 µg/mL,< 1.1 µg/mL,–,21 µg/mL,70.5 µM,0.7,< 1.1 µg/mL,6 µg/mL,> 10 µg/mL,20 µg/mL,22 µg/mL,50 µg/mL,0.0195 µg/mL,Non-Toxic
C[n+]1ccc2cc(-c3ccccc3)nc3c2c1-c1ccccc1-3.[I-],0.39 µg/mL,0.78 µg/mL,–,0.32 µg/mL,0.4 µg/mL,25 µg/mL,< 1.1 µg/mL,–,35 µg/mL,28.4 µM,2.92,9 µg/mL,7 µg/mL,6.2 µg/mL,20 µg/mL,20 µg/mL,–,0.46 µg/mL,Non-Toxic
